Measured values as given in ChEMBL document CHEMBL2086321, “Modulation of thermo-transient receptor potential (thermo-TRP) channels by thymol-based compounds” (Bioorg Med Chem Lett, 2012).

Biological target: Transient receptor potential cation channel subfamily A member 1 (Rattus norvegicus) (UniProt Q6RI86)
Experiment: Activation of rat TRPA1 expressed in HEK293 cells assessed as stimulation of intracellular Ca2+ levels relative to 100 uM allyl isothiocyanate
Type: cell-based
How it was run: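 Efficacy on stably transfected rat TRPA1-HEK293 cells is the intracellular Ca2+ rise expressed as percent of the allyl isothiocyanate response. Means ± SEM, N = 3.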

Sequence of Transient receptor potential cation channel subfamily A member 1 (Rattus norvegicus) (Q6RI86 whole entry): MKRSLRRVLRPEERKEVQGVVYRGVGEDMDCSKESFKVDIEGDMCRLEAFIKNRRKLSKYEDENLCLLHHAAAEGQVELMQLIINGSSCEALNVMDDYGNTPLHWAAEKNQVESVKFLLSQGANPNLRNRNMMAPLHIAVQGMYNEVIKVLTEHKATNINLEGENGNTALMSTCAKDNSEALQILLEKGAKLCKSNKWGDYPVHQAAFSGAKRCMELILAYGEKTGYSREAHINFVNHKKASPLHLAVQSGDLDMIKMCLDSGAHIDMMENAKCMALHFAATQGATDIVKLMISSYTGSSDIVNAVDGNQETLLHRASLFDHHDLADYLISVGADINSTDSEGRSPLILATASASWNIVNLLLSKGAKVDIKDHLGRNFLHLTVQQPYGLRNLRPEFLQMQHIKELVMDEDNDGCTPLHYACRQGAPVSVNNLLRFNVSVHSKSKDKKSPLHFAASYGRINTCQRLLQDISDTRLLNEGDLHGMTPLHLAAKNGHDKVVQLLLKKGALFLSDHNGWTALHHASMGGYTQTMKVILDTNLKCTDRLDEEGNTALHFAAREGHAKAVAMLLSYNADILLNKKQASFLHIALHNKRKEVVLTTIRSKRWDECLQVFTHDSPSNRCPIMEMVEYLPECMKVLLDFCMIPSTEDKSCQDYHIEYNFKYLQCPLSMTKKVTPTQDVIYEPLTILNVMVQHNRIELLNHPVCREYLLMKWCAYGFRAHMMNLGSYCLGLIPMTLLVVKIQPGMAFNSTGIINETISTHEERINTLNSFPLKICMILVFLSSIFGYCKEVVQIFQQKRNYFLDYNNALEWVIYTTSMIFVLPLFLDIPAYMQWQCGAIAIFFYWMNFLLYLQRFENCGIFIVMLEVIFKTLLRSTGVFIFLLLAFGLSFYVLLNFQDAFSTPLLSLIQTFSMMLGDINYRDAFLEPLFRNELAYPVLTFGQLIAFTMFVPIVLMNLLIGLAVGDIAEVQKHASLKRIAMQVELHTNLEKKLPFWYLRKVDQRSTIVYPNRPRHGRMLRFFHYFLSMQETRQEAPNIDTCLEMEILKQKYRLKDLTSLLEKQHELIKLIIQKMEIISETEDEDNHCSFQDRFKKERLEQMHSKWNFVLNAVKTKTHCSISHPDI

| Compound | Efficacy |
| --- | --- |
| Cc1ccc(C(C)C)c(C(=O)Nc2ccc(C(C)(C)C)cc2)c1 | 97.9% |
| Cc1ccc(C(C)C)c(NC(=O)Oc2ccc(C(F)(F)F)cc2)c1 | 178% |
| Cc1ccc(C(C)C)c(OC(=O)Cc2ccc(-c3ccccc3)cc2)c1 | 226% |
| Cc1ccc(C(C)C)c(O)c1 [THYMOL] | 119% |
| Cc1ccc(C(C)C)c(NC(=O)Cc2cccc(I)c2)c1 | 154% |
| Cc1ccc(C(C)C)c(OC(=O)c2ccc(-c3ccccc3)cc2)c1 | 204% |
| COc1ccc(C(=O)Nc2cc(C)ccc2C(C)C)cc1 | 149% |
| Cc1ccc(C(C)C)c(NC(=O)Nc2ccc(-c3ccccc3)cc2)c1 | 224% |
| COc1ccc(C(=O)Oc2cc(C)ccc2C(C)C)cc1 | 149% |
| COc1ccc(NC(=O)Nc2cc(C)ccc2C(C)C)cc1 | 114% |
| Cc1ccc(C(C)C)c(C(=O)NCCc2c[nH]c3ccc(OCc4ccccc4)cc23)c1 | 241% |

Biological target: T1, Transient receptor potential cation channel subfamily A member 1 (Rattus norvegicus, UniProt Q6RI86)
Experiment: Activation of rat TRPA1 expressed in HEK293 cells assessed as stimulation of intracellular Ca2+ levels
Type: cell-based
How it was run: (§1)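 HEK293 cells stably transfected with rat TRPA1, rat TRPM8 or rat TRPV3 cDNA. Compounds were applied and the rise in intracellular Ca2+ was recorded.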

T1 sequence (Q6RI86 whole entry): as above

| Compound | EC50 |
| --- | --- |
| Cc1ccc(C(C)C)c(C(=O)Nc2ccc(C(C)(C)C)cc2)c1 | 0.6 µM |
| Cc1ccc(C(C)C)c(NC(=O)Oc2ccc(C(F)(F)F)cc2)c1 | 41 µM |
| Cc1ccc(C(C)C)c(OC(=O)Cc2ccc(-c3ccccc3)cc2)c1 | 1.8 µM |
| Cc1ccc(C(C)C)c(O)c1 [THYMOL] | 287 µM |
| Cc1ccc(C(C)C)c(NC(=O)Cc2cccc(I)c2)c1 | 20.5 µM |
| Cc1ccc(C(C)C)c(OC(=O)c2ccc(-c3ccccc3)cc2)c1 | 3.3 µM |
| COc1ccc(C(=O)Nc2cc(C)ccc2C(C)C)cc1 | 45.9 µM |
| Cc1ccc(C(C)C)c(NC(=O)Nc2ccc(-c3ccccc3)cc2)c1 | 32.2 µM |
| COc1ccc(C(=O)Oc2cc(C)ccc2C(C)C)cc1 | 1 µM |
| COc1ccc(NC(=O)Nc2cc(C)ccc2C(C)C)cc1 | 14.1 µM |
| Cc1ccc(C(C)C)c(C(=O)NCCc2c[nH]c3ccc(OCc4ccccc4)cc23)c1 | 25.9 µM |

Biological target: T1, Transient receptor potential cation channel subfamily A member 1
Experiment: Inhibition of rat TRPA1 expressed in HEK293 cells assessed as reduction in 100 uM allyl isothiocyanate-stimulated increase in intracellular Ca2+ levels
Type: cell-based
How it was run: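 Rat TRPA1-HEK293 stable cells were preincubated 5 min with compound, then incubation continued with allyl isothiocyanate.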

| Compound | IC50 |
| --- | --- |
| Cc1ccc(C(C)C)c(C(=O)Nc2ccc(C(C)(C)C)cc2)c1 | 0.84 µM |
| Cc1ccc(C(C)C)c(NC(=O)Oc2ccc(C(F)(F)F)cc2)c1 | 4.1 µM |
| Cc1ccc(C(C)C)c(OC(=O)Cc2ccc(-c3ccccc3)cc2)c1 | 20.9 µM |
| Cc1ccc(C(C)C)c(O)c1 [THYMOL] | 125 µM |
| Cc1ccc(C(C)C)c(NC(=O)Cc2cccc(I)c2)c1 | 43.2 µM |
| Cc1ccc(C(C)C)c(OC(=O)c2ccc(-c3ccccc3)cc2)c1 | 5.5 µM |
| COc1ccc(C(=O)Nc2cc(C)ccc2C(C)C)cc1 | > 100 µM |
| Cc1ccc(C(C)C)c(NC(=O)Nc2ccc(-c3ccccc3)cc2)c1 | 27.9 µM |
| COc1ccc(C(=O)Oc2cc(C)ccc2C(C)C)cc1 | 2.7 µM |
| COc1ccc(NC(=O)Nc2cc(C)ccc2C(C)C)cc1 | 34.4 µM |
| Cc1ccc(C(C)C)c(C(=O)NCCc2c[nH]c3ccc(OCc4ccccc4)cc23)c1 | 70.2 µM |

Biological target: Transient receptor potential cation channel subfamily M member 8 (Rattus norvegicus) (UniProt Q8R455)
Experiment: Activation of rat TRPM8 expressed in HEK293 cells assessed as stimulation of intracellular Ca2+ levels relative to 4 uM ionomycin
Type: cell-based
How it was run: (§2)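 Efficacy on HEK293 cells stably expressing rat TRPM8 or rat TRPV3 is the intracellular Ca2+ elevation expressed as percent of the ionomycin response.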

Sequence of Transient receptor potential cation channel subfamily M member 8 (Rattus norvegicus) (Q8R455 whole entry, looked up): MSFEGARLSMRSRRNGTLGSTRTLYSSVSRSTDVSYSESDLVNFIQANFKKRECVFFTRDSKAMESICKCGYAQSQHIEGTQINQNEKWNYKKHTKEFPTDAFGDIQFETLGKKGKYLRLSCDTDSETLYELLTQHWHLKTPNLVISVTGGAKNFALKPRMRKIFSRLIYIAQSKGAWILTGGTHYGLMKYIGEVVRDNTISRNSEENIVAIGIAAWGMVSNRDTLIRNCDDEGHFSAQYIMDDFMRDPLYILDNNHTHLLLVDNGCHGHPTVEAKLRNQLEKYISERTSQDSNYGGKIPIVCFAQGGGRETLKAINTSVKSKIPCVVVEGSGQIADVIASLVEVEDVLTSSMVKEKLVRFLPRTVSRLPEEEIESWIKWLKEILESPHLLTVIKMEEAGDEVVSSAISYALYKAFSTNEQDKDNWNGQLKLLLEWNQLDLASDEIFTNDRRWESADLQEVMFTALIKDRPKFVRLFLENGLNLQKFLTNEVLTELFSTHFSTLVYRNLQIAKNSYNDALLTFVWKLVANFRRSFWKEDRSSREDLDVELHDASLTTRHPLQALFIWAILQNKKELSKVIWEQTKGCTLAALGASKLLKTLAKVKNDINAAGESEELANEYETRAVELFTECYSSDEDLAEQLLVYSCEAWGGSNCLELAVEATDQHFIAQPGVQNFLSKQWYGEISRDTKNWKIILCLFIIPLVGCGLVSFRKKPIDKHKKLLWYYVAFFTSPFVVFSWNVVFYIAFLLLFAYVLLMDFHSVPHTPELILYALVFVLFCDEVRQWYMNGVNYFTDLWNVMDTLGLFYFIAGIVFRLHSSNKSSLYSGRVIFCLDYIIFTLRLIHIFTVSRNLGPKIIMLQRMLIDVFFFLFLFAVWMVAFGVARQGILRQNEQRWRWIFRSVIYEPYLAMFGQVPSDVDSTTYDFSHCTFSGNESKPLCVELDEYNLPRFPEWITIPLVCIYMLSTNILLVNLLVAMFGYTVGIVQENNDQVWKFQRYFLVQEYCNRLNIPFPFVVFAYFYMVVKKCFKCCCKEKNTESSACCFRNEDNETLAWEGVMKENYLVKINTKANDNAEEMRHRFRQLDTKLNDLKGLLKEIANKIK

| Compound | Efficacy |
| --- | --- |
| Cc1ccc(C(C)C)c(C(=O)Nc2ccc(C(C)(C)C)cc2)c1 | 40% |
| Cc1ccc(C(C)C)c(NC(=O)Oc2ccc(C(F)(F)F)cc2)c1 | < 10% |
| Cc1ccc(C(C)C)c(OC(=O)Cc2ccc(-c3ccccc3)cc2)c1 | < 10% |
| Cc1ccc(C(C)C)c(O)c1 [THYMOL] | 31.1% |
| Cc1ccc(C(C)C)c(NC(=O)Cc2cccc(I)c2)c1 | < 10% |
| Cc1ccc(C(C)C)c(OC(=O)c2ccc(-c3ccccc3)cc2)c1 | < 10% |
| COc1ccc(C(=O)Nc2cc(C)ccc2C(C)C)cc1 | 58.1% |
| Cc1ccc(C(C)C)c(NC(=O)Nc2ccc(-c3ccccc3)cc2)c1 | < 10% |
| COc1ccc(C(=O)Oc2cc(C)ccc2C(C)C)cc1 | < 10% |
| COc1ccc(NC(=O)Nc2cc(C)ccc2C(C)C)cc1 | < 10% |
| Cc1ccc(C(C)C)c(C(=O)NCCc2c[nH]c3ccc(OCc4ccccc4)cc23)c1 | < 10% |

Biological target: T2, Transient receptor potential cation channel subfamily M member 8 (Rattus norvegicus, UniProt Q8R455)
Experiment: Activation of rat TRPM8 expressed in HEK293 cells assessed as stimulation of intracellular Ca2+ levels
Type: cell-based
How it was run: as §1

T2 sequence (Q8R455 whole entry): as the sequence (Q8R455 whole entry, looked up) above

| Compound | EC50 |
| --- | --- |
| Cc1ccc(C(C)C)c(C(=O)Nc2ccc(C(C)(C)C)cc2)c1 | 0.6 µM |
| Cc1ccc(C(C)C)c(O)c1 [THYMOL] | 52.2 µM |
| COc1ccc(C(=O)Nc2cc(C)ccc2C(C)C)cc1 | 4.8 µM |

Biological target: T2, Transient receptor potential cation channel subfamily M member 8
Experiment: Inhibition of rat TRPM8 expressed in HEK293 cells assessed as reduction in […] icilin-stimulated increase in intracellular Ca2+ levels
Type: cell-based

| Compound | IC50 |
| --- | --- |
| Cc1ccc(C(C)C)c(C(=O)Nc2ccc(C(C)(C)C)cc2)c1 | 1.9 µM |
| Cc1ccc(C(C)C)c(NC(=O)Oc2ccc(C(F)(F)F)cc2)c1 | 23.1 µM |
| Cc1ccc(C(C)C)c(OC(=O)Cc2ccc(-c3ccccc3)cc2)c1 | > 100 µM |
| Cc1ccc(C(C)C)c(O)c1 [THYMOL] | 315 µM |
| Cc1ccc(C(C)C)c(NC(=O)Cc2cccc(I)c2)c1 | 11.6 µM |
| Cc1ccc(C(C)C)c(OC(=O)c2ccc(-c3ccccc3)cc2)c1 | 21.2 µM |
| COc1ccc(C(=O)Nc2cc(C)ccc2C(C)C)cc1 | 14.7 µM |
| Cc1ccc(C(C)C)c(NC(=O)Nc2ccc(-c3ccccc3)cc2)c1 | 37.4 µM |
| COc1ccc(C(=O)Oc2cc(C)ccc2C(C)C)cc1 | 6.5 µM |
| COc1ccc(NC(=O)Nc2cc(C)ccc2C(C)C)cc1 | 38.5 µM |
| Cc1ccc(C(C)C)c(C(=O)NCCc2c[nH]c3ccc(OCc4ccccc4)cc23)c1 | 69.4 µM |

Biological target: T2, Transient receptor potential cation channel subfamily M member 8
Experiment: Inhibition of rat TRPM8 expressed in HEK293 cells assessed as reduction in 20 uM menthol-stimulated increase in intracellular Ca2+ levels
Type: cell-based
How it was run: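 IC50 on rat TRPM8 stably expressed in HEK293 cells, measured as inhibition of the intracellular Ca2+ response to icilin or menthol. Means ± SEM, N = 3.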

| Compound | IC50 |
| --- | --- |
| Cc1ccc(C(C)C)c(C(=O)Nc2ccc(C(C)(C)C)cc2)c1 | 1.2 µM |
| Cc1ccc(C(C)C)c(NC(=O)Oc2ccc(C(F)(F)F)cc2)c1 | 73.7 µM |
| Cc1ccc(C(C)C)c(OC(=O)Cc2ccc(-c3ccccc3)cc2)c1 | > 100 µM |
| Cc1ccc(C(C)C)c(O)c1 [THYMOL] | 169 µM |
| Cc1ccc(C(C)C)c(NC(=O)Cc2cccc(I)c2)c1 | 14.1 µM |
| Cc1ccc(C(C)C)c(OC(=O)c2ccc(-c3ccccc3)cc2)c1 | 18.6 µM |
| COc1ccc(C(=O)Nc2cc(C)ccc2C(C)C)cc1 | 15.2 µM |
| Cc1ccc(C(C)C)c(NC(=O)Nc2ccc(-c3ccccc3)cc2)c1 | 25.4 µM |
| COc1ccc(C(=O)Oc2cc(C)ccc2C(C)C)cc1 | 5 µM |
| COc1ccc(NC(=O)Nc2cc(C)ccc2C(C)C)cc1 | 77.5 µM |
| Cc1ccc(C(C)C)c(C(=O)NCCc2c[nH]c3ccc(OCc4ccccc4)cc23)c1 | 61.4 µM |

Test system: HEK293
Experiment: Activation of rat TRPV3 expressed in HEK293 cells assessed as stimulation of intracellular Ca2+ levels relative to 4 uM ionomycin
Type: cell-based
How it was run: as §2

| Compound | Efficacy |
| --- | --- |
| Cc1ccc(C(C)C)c(C(=O)Nc2ccc(C(C)(C)C)cc2)c1 | 36.5% |
| Cc1ccc(C(C)C)c(NC(=O)Oc2ccc(C(F)(F)F)cc2)c1 | < 10% |
| Cc1ccc(C(C)C)c(OC(=O)Cc2ccc(-c3ccccc3)cc2)c1 | 52.7% |
| Cc1ccc(C(C)C)c(O)c1 [THYMOL] | 34.7% |
| Cc1ccc(C(C)C)c(NC(=O)Cc2cccc(I)c2)c1 | 15% |
| Cc1ccc(C(C)C)c(OC(=O)c2ccc(-c3ccccc3)cc2)c1 | 33.8% |
| COc1ccc(C(=O)Nc2cc(C)ccc2C(C)C)cc1 | < 10% |
| Cc1ccc(C(C)C)c(NC(=O)Nc2ccc(-c3ccccc3)cc2)c1 | 16.9% |
| COc1ccc(C(=O)Oc2cc(C)ccc2C(C)C)cc1 | 23.1% |
| COc1ccc(NC(=O)Nc2cc(C)ccc2C(C)C)cc1 | < 10% |
| Cc1ccc(C(C)C)c(C(=O)NCCc2c[nH]c3ccc(OCc4ccccc4)cc23)c1 | < 10% |

Test system: not listed separately
Experiment: Activation of rat TRPV3 expressed in HEK293 cells assessed as stimulation of intracellular Ca2+ levels
Type: cell-based
How it was run: as §1

| Compound | EC50 |
| --- | --- |
| Cc1ccc(C(C)C)c(C(=O)Nc2ccc(C(C)(C)C)cc2)c1 | 1.2 µM |
| Cc1ccc(C(C)C)c(OC(=O)Cc2ccc(-c3ccccc3)cc2)c1 | 3.8 µM |
| Cc1ccc(C(C)C)c(O)c1 [THYMOL] | 84.1 µM |
| Cc1ccc(C(C)C)c(NC(=O)Cc2cccc(I)c2)c1 | 15.9 µM |
| Cc1ccc(C(C)C)c(OC(=O)c2ccc(-c3ccccc3)cc2)c1 | 7.7 µM |
| Cc1ccc(C(C)C)c(NC(=O)Nc2ccc(-c3ccccc3)cc2)c1 | 5.9 µM |
| COc1ccc(C(=O)Oc2cc(C)ccc2C(C)C)cc1 | 4.9 µM |

Test system: not listed separately
Experiment: Inhibition of rat TRPV3 expressed in HEK293 cells assessed as reduction in 100 uM thymol-stimulated increase in intracellular Ca2+ levels
Type: cell-based

| Compound | IC50 |
| --- | --- |
| Cc1ccc(C(C)C)c(C(=O)Nc2ccc(C(C)(C)C)cc2)c1 | 1.1 µM |
| Cc1ccc(C(C)C)c(NC(=O)Oc2ccc(C(F)(F)F)cc2)c1 | 50.3 µM |
| Cc1ccc(C(C)C)c(OC(=O)Cc2ccc(-c3ccccc3)cc2)c1 | 1.5 µM |
| Cc1ccc(C(C)C)c(NC(=O)Cc2cccc(I)c2)c1 | 20.4 µM |
| Cc1ccc(C(C)C)c(OC(=O)c2ccc(-c3ccccc3)cc2)c1 | 6.5 µM |
| COc1ccc(C(=O)Nc2cc(C)ccc2C(C)C)cc1 | > 100 µM |
| Cc1ccc(C(C)C)c(NC(=O)Nc2ccc(-c3ccccc3)cc2)c1 | 12.8 µM |
| COc1ccc(C(=O)Oc2cc(C)ccc2C(C)C)cc1 | 9.7 µM |
| COc1ccc(NC(=O)Nc2cc(C)ccc2C(C)C)cc1 | 85.4 µM |
| Cc1ccc(C(C)C)c(C(=O)NCCc2c[nH]c3ccc(OCc4ccccc4)cc23)c1 | 41.9 µM |
